According to ChEMBL document CHEMBL4715748, “Synthesis and biological investigation of new equatorial (β) stereoisomers of 3-aminotropane arylamides with atypical antipsychotic profile” (Bioorg Med Chem, 2016):

Assays:
Mus musculus [1] = test: Effect on 8-OH-DPAT-induced hypothermia in Swiss albino mouse assessed as change in rectal body temperature at 20 mg/kg, ip pretreated with compound for 45 mins followed by 8-OH-DPAT challenge and measured after 60 min by thermometer (reference value: -0.66 to -0.5 degreeC); assay type: functional, organism-based; conditions: time 105.0 min
Mus musculus [2] = test: Effect on 8-OH-DPAT-induced hypothermia in Swiss albino mouse assessed as change in rectal body temperature at 10 mg/kg, ip pretreated with compound for 45 mins followed by 8-OH-DPAT challenge and measured after 15 min by thermometer (reference value: -1.82 to -1.66 degreeC); assay type: functional, organism-based; conditions: time 60.0 min
Mus musculus [3] = test: Antipsychotic activity Swiss Albino mouse assessed as inhibition of DOI-induced head twitching by measuring number of episodes at 2.5 mg/kg, ip administered 30 mins prior to DOI stimulation (reference value: 19.63 to 19.88); assay type: functional; conditions: 0.5 h
Outline: (§1)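 Male Albino Swiss mice (24–28 g) were habituated to sawdust-lined cages 20 min before the first treatment. Compounds were suspended in 1% aqueous Tween 80 and given i.p. 30 min before (±)-DOI, 2.5 mg/kg i.p. in aqueous solution. Head twitches were counted blind over 20 min, n=8 per group, mean ± SEM, one-way ANOVA with Dunnett's test.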

Mus musculus [4] = test: Antipsychotic activity Swiss Albino mouse assessed as inhibition of DOI-induced head twitching by measuring number of episodes at 10 mg/kg, ip administered 30 mins prior to DOI stimulation (reference value: 19.63 to 19.88); assay type: functional; conditions: 0.5 h; outline: as §1
Mus musculus [5] = test: Effect on 8-OH-DPAT-induced hypothermia in Swiss albino mouse assessed as change in rectal body temperature at 20 mg/kg, ip pretreated with compound for 45 mins followed by 8-OH-DPAT challenge and measured after 45 min by thermometer (reference value: -1.04 to -0.78 degreeC); assay type: functional, organism-based; conditions: time 90.0 min
[6] = Effect on body temperature in Swiss Albino mouse assessed as rectal body temperature at 20 mg/kg, ip measured after 90 mins by thermometer (reference value: 0.18 to 0.63 degreeC); assay type: ADME, organism-based; conditions: in vivo, 1.5 h
[7] = Half life in pooled human liver microsomes assessed as parent compound remaining at 2.5 uM measured up to 45 mins in presence of NADPH by LC-MS analysis; assay type: ADME, Microsome
Outline: (§2)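 Compound at 2.5 μM (added from 100 μM stock in 50/50 acetonitrile/water) with 1 mg/mL pooled human liver microsomes and 250 μM NADPH in 0.1 M potassium phosphate pH 7.4 at 37 °C after 5-min preincubation. Sampled at 5, 10, 15, 30, 45 min into ice-cold acetonitrile with atropine internal standard; parent quantified by LC-MS (ESI+, [M+H]+); no-NADPH controls; half-time derived.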

[8] = Effect on body temperature in Swiss Albino mouse assessed as rectal body temperature at 10 mg/kg, ip measured after 30 mins by thermometer (reference value: 0.16 to 0.33 degreeC); assay type: organism-based; conditions: in vivo, 0.5 h
[9] = Effect on body temperature in Swiss Albino mouse assessed as rectal body temperature at 10 mg/kg, ip measured after 90 mins by thermometer (reference value: 0.18 to 0.63 degreeC); assay type: ADME, organism-based; conditions: in vivo, 1.5 h
[10] = molecular target: T1, 5-hydroxytryptamine receptor 1A (Rattus norvegicus, UniProt P19327); test: Displacement of [3H]-8-OH-DPAT from rat cerebral cortex 5HT1A receptor measured after 15 mins by liquid scintillation counter method
T1 sequence (P19327 whole entry): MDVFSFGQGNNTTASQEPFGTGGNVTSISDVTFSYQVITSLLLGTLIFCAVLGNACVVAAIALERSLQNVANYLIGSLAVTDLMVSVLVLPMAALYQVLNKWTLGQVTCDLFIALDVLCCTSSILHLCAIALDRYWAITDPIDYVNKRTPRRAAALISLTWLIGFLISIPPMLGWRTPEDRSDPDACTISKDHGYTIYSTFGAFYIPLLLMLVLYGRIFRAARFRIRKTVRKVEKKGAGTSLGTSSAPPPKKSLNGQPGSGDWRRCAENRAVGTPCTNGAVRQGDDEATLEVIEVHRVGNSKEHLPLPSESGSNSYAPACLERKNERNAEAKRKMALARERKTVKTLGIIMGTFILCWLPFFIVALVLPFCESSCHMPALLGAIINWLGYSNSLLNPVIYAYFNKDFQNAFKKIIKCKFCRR

[11] = Effect on body temperature in Swiss Albino mouse assessed as rectal body temperature at 20 mg/kg, ip measured after 30 mins by thermometer (reference value: 0.16 to 0.33 degreeC); assay type: ADME, organism-based; conditions: in vivo, 0.5 h
Mus musculus [12] = test: Effect on 8-OH-DPAT-induced hypothermia in Swiss albino mouse assessed as change in rectal body temperature at 10 mg/kg, ip pretreated with compound for 45 mins followed by 8-OH-DPAT challenge and measured after 45 min by thermometer (reference value: -1.04 to -0.78 degreeC); assay type: functional, organism-based; conditions: time 90.0 min
Mus musculus [13] = test: Effect on 8-OH-DPAT-induced hypothermia in Swiss albino mouse assessed as change in rectal body temperature at 10 mg/kg, ip pretreated with compound for 45 mins followed by 8-OH-DPAT challenge and measured after 30 min by thermometer (reference value: -1.36 to -1.12 degreeC); assay type: functional, organism-based; conditions: time 75.0 min
Mus musculus [14] = test: Antipsychotic activity Swiss Albino mouse assessed as inhibition of DOI-induced head twitching by measuring number of episodes at 5 mg/kg, ip administered 30 mins prior to DOI stimulation (reference value: 19.63 to 19.88); assay type: functional; conditions: 0.5 h; outline: as §1
[15] = Effect on 8-OH-DPAT-induced lower lip retraction in Wistar rat at 20 mg/kg, ip pretreated with compound for 45 mins followed by 8-OH-DPAT challenge and measured after 15 mins (reference value: 2.7 to 2.8); assay type: functional; conditions: time 60 min, 1 h
[16] = molecular target: 5-hydroxytryptamine receptor 2A (Rattus norvegicus, UniProt P14842); test: Displacement of [3H]-ketanserin from rat cerebral cortex 5HT2A receptor measured after 20 mins by liquid scintillation counter method
Outline: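 Competition binding in rat brain tissue membranes against D2, 5-HT1A and 5-HT2A sites; Ki reported as mean ± S.E.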

[17] = Effect on body temperature in Swiss Albino mouse assessed as rectal body temperature at 10 mg/kg, ip measured after 120 mins by thermometer (reference value: 0.15 to 1.11 degreeC); assay type: organism-based; conditions: in vivo, 2 h
Mus musculus [18] = test: Effect on 8-OH-DPAT-induced hypothermia in Swiss albino mouse assessed as change in rectal body temperature at 20 mg/kg, ip pretreated with compound for 45 mins followed by 8-OH-DPAT challenge and measured after 15 min by thermometer (reference value: -1.82 to -1.66 degreeC); assay type: functional, organism-based; conditions: time 60.0 min
Mus musculus [19] = test: Effect on 8-OH-DPAT-induced hypothermia in Swiss albino mouse assessed as change in rectal body temperature at 20 mg/kg, ip pretreated with compound for 45 mins followed by 8-OH-DPAT challenge and measured after 30 min by thermometer (reference value: -1.36 to -1.12 degreeC); assay type: functional, organism-based; conditions: time 75.0 min
[20] = Metabolic stability in pooled human liver microsomes assessed as parent compound remaining at 2.5 uM incubated for 45 mins in presence of NADPH by LC-MS analysis; assay type: ADME, Microsome; conditions: read-out: Stabilty; outline: as §2
[21] = Metabolic stability in pooled human liver microsomes at 2.5 uM measured over 45 mins in presence of NADPH by LC-MS analysis; assay type: ADME, Microsome; conditions: 0.75 h; outline: as §2

5-hydroxytryptamine receptor 2A, sequence (P14842 whole entry): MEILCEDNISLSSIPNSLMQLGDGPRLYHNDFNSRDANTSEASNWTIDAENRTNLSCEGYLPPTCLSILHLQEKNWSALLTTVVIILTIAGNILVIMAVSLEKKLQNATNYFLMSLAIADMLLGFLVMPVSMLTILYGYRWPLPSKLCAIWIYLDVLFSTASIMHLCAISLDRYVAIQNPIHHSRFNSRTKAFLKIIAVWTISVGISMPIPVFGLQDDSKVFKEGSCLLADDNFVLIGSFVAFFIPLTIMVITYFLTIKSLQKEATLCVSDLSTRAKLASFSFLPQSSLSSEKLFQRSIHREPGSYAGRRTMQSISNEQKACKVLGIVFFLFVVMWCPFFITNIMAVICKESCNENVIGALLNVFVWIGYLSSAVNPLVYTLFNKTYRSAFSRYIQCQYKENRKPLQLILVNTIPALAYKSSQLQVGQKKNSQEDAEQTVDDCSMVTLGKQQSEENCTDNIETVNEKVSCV

Compound | deltaT (Mus musculus [1]) | deltaT (Mus musculus [2]) | Activity (Mus musculus [3]) | Activity (Mus musculus [4]) | deltaT (Mus musculus [5]) | deltaT [6] | half-life at 2.5 µM [7] | deltaT [8] | deltaT [9] | Ki [10] | deltaT [11] | deltaT (Mus musculus [12]) | deltaT (Mus musculus [13]) | Activity (Mus musculus [14]) | Activity [15] | Ki [16] | deltaT [17] | deltaT (Mus musculus [18]) | deltaT (Mus musculus [19]) | remaining at 0.75 h, 2.5 µM [20] | other results
Cc1cccc(CN2C3CCC2CC(NC(=O)c2ccc4ccccc4c2)C3)c1 (stereo not drawn) | -1.5 °C | -0.7 °C | 13 | 2.38 | -2.08 °C | 0.2 °C | 30 min | -0.02 °C | 0.35 °C | 182 nM | 0.04 °C | -0.48 °C | -0.97 °C | 10 | 2.3 | 231 nM | 0.27 °C | -1.9 °C | -2.08 °C |  | 
O=C(NC1CC2CCC(C1)N2Cc1cccc(Cl)c1)c1ccc2ccccc2c1 (stereo not drawn) | -1.57 °C | -1.03 °C | 17.25 | 8.75 | -2.22 °C | 0.41 °C | > 45 min | 0.17 °C | 0.84 °C | 298 nM | -0.38 °C | -0.85 °C | -1.22 °C | 13.13 | 2.1 | 136 nM | 1.16 °C | -2.12 °C | -2.22 °C | > 50% | Stabilty [21]: Stable
O=C(NC1CC2CCC(C1)N2Cc1ccc(F)cc1)c1ccc2ccccc2c1 (stereo not drawn) | -1 °C | -1.55 °C | 5.75 | 5.38 | -1.43 °C | 0.23 °C | > 45 min | -0.17 °C | 0.44 °C | 218 nM | -0.33 °C | -0.92 °C | -1.32 °C | 5 | 2.4 | 209 nM | 0.59 °C | -1.62 °C | -1.6 °C | > 50% | Stabilty [21]: Stable
O=C(NC1CC2CCC(C1)N2Cc1cccc(Br)c1)c1ccc2ccccc2c1 (stereo not drawn) | -0.58 °C | -1.32 °C | 14.5 | 11.88 | -1.25 °C | 0.36 °C | > 45 min | -0.2 °C | 0.64 °C | 200 nM | -0.3 °C | -1 °C | -1.62 °C | 13.88 | 2.5 | 106 nM | 1.14 °C | -1.42 °C | -1.37 °C | > 50% | Stabilty [21]: Stable
O=C(NC1CC2CCC(C1)N2Cc1cccc(F)c1)c1ccc2ccccc2c1 (stereo not drawn) | -1.08 °C | -1.6 °C | 11.38 | 2.38 | -1.53 °C | 0.2 °C | > 45 min | -0.17 °C | 0.47 °C | 211 nM | -0.36 degrees C | -0.97 °C | -1.37 °C | 3.88 | 2.3 | 102 nM | 0.74 °C | -1.67 °C | -1.83 °C | > 50% | Stabilty [21]: Stable
